Experimental data as given in ChEMBL document CHEMBL5321266, “Discovery of a Series of Indane-Containing NBTIs with Activity against Multidrug-Resistant Gram-Negative Pathogens” (ACS Med Chem Lett, 2023).
Converted amounts (≈) assume the structure as drawn.

Tests used:
[1] = target: Voltage-gated inwardly rectifying potassium channel KCNH2 (Homo sapiens, UniProt Q12809); test: Inhibition of human ERG expressed in CHO cells by automated path clamp method; type: toxicity, cell-based; conditions: for inhibition (INH): human, cho
In short: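 Patch-clamp electrophysiology on the hERG ion channel, recorded at 37 °C; the IC₅₀ was determined.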

DNA gyrase [2] = target: T1, DNA gyrase (Escherichia coli, UniProt P0AES4+P0AES6); test: Inhibition of Escherichia coli DNA gyrase ATPase activity incubated for 80 mins; type: protein-complex assay
Klebsiella pneumoniae = test: Antibacterial activity against Klebsiella pneumoniae ATCC BAA-1705 incubated for 20 to 24 hrs by CLSI based broth microdilution method; type: functional; conditions: time 20-24 hrs
Pseudomonas aeruginosa = test: Antibacterial activity against Pseudomonas aeruginosa ATCC 27853 incubated for 20 to 24 hrs by CLSI based broth microdilution method; type: functional; conditions: time 20-24 hrs
Escherichia coli = test: Antibacterial activity against Escherichia coli ATCC 25922 incubated for 20 to 24 hrs by CLSI based broth microdilution method; type: functional; conditions: time 20-24 hrs
Acinetobacter baumannii = test: Antibacterial activity against Acinetobacter baumannii ATCC 19606 incubated for 20 to 24 hrs by CLSI based broth microdilution method; type: functional; conditions: time 20-24 hrs
DNA gyrase [3] = target: T1, DNA gyrase; test: Inhibition of Escherichia coli DNA gyrase supercoiling activity using relaxed pBR322 DNA as substrate preincubated for 5 mins followed by enzyme addition and measured after 1 hr by agarose gel electrophoresis; type: protein-complex assay
[4] = target: DNA topoisomerase 2-alpha (Homo sapiens, UniProt P11388); test: Inhibition of human topoisomerase 2 alpha decatenation activity using kDNA as substrate preincubated for 5 mins followed by enzyme addition and measured after 1 hr by agarose gel electrophoresis
[5] = Inhibition of Escherichia coli topoisomerase 4 decatenation activity using kDNA as substrate preincubated for 5 mins followed by enzyme addition and measured after 1 hr by agarose gel electrophoresis method

Voltage-gated inwardly rectifying potassium channel KCNH2, sequence (Q12809 whole entry): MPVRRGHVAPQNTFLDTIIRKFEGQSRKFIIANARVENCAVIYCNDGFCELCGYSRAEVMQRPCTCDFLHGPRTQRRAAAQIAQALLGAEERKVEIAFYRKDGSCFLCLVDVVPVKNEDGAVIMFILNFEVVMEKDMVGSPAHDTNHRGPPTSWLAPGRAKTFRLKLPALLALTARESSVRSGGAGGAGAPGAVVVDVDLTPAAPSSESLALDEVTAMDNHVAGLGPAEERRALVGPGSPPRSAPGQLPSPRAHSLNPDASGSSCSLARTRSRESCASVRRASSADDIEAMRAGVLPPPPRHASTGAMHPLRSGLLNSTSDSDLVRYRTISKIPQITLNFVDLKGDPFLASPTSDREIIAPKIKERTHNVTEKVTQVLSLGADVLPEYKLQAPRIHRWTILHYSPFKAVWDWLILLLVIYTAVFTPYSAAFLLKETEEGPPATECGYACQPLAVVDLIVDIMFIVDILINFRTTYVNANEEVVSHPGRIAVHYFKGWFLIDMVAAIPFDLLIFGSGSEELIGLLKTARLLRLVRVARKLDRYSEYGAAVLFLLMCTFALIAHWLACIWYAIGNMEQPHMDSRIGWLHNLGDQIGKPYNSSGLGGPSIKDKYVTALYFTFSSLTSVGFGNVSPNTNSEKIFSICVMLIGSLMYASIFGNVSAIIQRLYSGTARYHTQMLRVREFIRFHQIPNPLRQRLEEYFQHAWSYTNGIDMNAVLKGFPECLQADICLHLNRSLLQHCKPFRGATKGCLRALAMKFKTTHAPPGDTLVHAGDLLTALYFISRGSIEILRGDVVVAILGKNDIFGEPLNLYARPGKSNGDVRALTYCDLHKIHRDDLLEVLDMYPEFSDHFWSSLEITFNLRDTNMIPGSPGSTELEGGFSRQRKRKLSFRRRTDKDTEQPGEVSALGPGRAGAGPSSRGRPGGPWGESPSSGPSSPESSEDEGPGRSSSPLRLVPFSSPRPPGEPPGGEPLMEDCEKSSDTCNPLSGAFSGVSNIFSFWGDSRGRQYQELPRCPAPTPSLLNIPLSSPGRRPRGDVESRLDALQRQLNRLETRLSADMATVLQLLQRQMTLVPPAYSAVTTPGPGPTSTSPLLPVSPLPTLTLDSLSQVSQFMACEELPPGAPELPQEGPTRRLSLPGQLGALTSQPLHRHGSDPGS
DNA topoisomerase 2-alpha, sequence (P11388 whole entry): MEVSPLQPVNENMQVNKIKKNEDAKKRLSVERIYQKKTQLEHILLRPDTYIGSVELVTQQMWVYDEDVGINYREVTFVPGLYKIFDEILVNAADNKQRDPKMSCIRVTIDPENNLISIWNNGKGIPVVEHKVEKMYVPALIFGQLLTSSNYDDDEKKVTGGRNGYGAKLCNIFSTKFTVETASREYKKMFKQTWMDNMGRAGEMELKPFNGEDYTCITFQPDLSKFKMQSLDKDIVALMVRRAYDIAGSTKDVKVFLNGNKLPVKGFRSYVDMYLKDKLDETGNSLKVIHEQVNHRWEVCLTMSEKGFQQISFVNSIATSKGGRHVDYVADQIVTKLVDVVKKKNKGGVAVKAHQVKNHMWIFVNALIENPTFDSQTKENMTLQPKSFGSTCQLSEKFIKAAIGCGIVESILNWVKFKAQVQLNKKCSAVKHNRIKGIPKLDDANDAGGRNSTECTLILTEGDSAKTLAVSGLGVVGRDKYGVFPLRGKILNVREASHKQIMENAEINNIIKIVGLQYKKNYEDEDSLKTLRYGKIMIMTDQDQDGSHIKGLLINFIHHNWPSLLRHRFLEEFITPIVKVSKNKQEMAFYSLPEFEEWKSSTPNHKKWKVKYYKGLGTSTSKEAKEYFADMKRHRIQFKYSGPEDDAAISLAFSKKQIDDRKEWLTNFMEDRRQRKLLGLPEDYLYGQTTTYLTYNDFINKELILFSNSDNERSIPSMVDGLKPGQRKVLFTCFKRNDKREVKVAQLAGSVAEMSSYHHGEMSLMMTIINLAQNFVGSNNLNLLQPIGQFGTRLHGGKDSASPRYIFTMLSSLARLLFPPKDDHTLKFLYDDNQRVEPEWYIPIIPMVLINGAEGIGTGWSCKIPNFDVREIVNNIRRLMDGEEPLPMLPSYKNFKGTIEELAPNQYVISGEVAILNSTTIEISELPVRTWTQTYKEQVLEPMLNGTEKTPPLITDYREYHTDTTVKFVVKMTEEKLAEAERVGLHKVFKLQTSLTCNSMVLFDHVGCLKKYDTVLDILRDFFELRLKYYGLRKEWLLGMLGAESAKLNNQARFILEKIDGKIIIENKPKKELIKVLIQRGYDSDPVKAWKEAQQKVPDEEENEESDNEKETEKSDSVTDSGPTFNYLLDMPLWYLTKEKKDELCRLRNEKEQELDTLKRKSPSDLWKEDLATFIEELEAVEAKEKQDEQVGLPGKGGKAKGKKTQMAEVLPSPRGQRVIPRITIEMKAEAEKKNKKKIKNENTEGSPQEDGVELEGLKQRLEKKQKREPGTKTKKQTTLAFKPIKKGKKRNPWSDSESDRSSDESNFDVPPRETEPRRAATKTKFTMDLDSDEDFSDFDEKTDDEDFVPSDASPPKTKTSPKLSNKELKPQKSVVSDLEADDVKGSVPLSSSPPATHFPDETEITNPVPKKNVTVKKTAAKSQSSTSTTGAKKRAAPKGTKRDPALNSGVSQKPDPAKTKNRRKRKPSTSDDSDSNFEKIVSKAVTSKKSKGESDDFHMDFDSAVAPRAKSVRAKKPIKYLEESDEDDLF

SMILES | inhibition (INH) [1] | IC50 (DNA gyrase [2]) [nM] | MIC (Klebsiella pneumoniae) [µg/mL] | MIC (Pseudomonas aeruginosa) [µg/mL] | MIC (Escherichia coli) [µg/mL] | MIC (Acinetobacter baumannii) [µg/mL] | IC50 [1] [nM] | IC50 (DNA gyrase [3]) [nM] | IC50 [4] [nM] | IC50 [5] [nM]
O=C1COc2ccc(N3CC(CCNC4Cc5cccc(Cl)c5C4)OC3=O)nc2N1 (stereo not given) | Active | 290 | 16 (≈ 37.3 µM) | 16 (≈ 37.3 µM) | 2 (≈ 4.66 µM) | 4 (≈ 9.33 µM) |  |  |  | 
N#Cc1cccc2c1CC(CNCCC1CN(c3ccc4c(n3)NC(=O)CO4)C(=O)O1)C2 (stereo not given) |  | 21 | 1 (≈ 2.31 µM) | 0.5 (≈ 1.15 µM) | ≤ 0.06 | 0.125 (≈ 0.288 µM) | 900 | 100 | > 100000 | 160
O=C1COc2ccc(N3CC(CCNCC4Cc5cccc(Cl)c5C4)OC3=O)nc2N1 (stereo not given) | Active | 90 | 2 (≈ 4.52 µM) | 2 (≈ 4.52 µM) | 0.125 (≈ 0.282 µM) | 0.125 (≈ 0.282 µM) |  |  |  | 
O=c1cc(NCC2CN(CC3Cc4ccnc(Cl)c4C3)C2)c2cc(F)ccc2o1 (stereo not given) | Active | 160 | 32 (≈ 77.3 µM) | 8 (≈ 19.3 µM) | 2 (≈ 4.83 µM) | 4 (≈ 9.66 µM) |  |  |  | 
O=C1COc2ccc(N3CC(CNCC4Cc5cccc(Cl)c5C4)OC3=O)nc2N1 (stereo not given) | Active | 230 | 32 (≈ 74.6 µM) | 8 (≈ 18.7 µM) | 0.5 (≈ 1.17 µM) | 1 (≈ 2.33 µM) |  |  |  | 
O=C1COc2ccc(N3CC(CNCCC4Cc5cccc(Cl)c5C4)OC3=O)nc2N1 (stereo not given) | Active | 90 | 4 (≈ 9.03 µM) | 1 (≈ 2.26 µM) | 0.25 (≈ 0.564 µM) | 0.25 (≈ 0.564 µM) |  |  |  | 
O=C1COc2ccc(N3CC(CCCNC4Cc5ccccc5C4)OC3=O)nc2N1 (stereo not given) | Active | 270 | 16 (≈ 39.2 µM) | 8 (≈ 19.6 µM) | 2 (≈ 4.9 µM) | 8 (≈ 19.6 µM) |  |  |  | 
N#Cc1cccc2c1CC(NCCCC1CN(c3ccc4c(n3)NC(=O)CO4)C(=O)O1)C2 (stereo not given) | Active | 57 | 2 (≈ 4.61 µM) | 2 (≈ 4.61 µM) | 0.25 (≈ 0.577 µM) | 0.5 (≈ 1.15 µM) |  |  |  | 
O=C1COc2ccc(N3CC(CCNCC4Cc5ccccc5C4)OC3=O)nc2N1 (stereo not given) | Active | 180 | 8 (≈ 19.6 µM) | 8 (≈ 19.6 µM) | 1 (≈ 2.45 µM) | 2 (≈ 4.9 µM) |  |  |  | 
O=C1COc2ccc(N3CC(CCNCC4Cc5cccc(F)c5C4)OC3=O)nc2N1 (stereo not given) | Active | 100 | 4 (≈ 9.38 µM) | 4 (≈ 9.38 µM) | 0.5 (≈ 1.17 µM) | 0.5 (≈ 1.17 µM) |  |  |  | 
O=C1COc2ccc(N3CC(CCCNC4Cc5cccc(F)c5C4)OC3=O)nc2N1 (stereo not given) | Active | 120 | 4 (≈ 9.38 µM) | 4 (≈ 9.38 µM) | 0.5 (≈ 1.17 µM) | 1 (≈ 2.34 µM) |  |  |  | 
O=C1COc2ccc(N3CC(CNC4Cc5cccc(Cl)c5C4)OC3=O)nc2N1 (stereo not given) | Active | 580 | > 64 | > 64 | 8 (≈ 19.3 µM) | 4 (≈ 9.64 µM) |  |  |  | 
O=C1COc2ccc(N3CC(CCCNC4Cc5cccc(Cl)c5C4)OC3=O)nc2N1 (stereo not given) | Active | 72 | 2 (≈ 4.52 µM) | 2 (≈ 4.52 µM) | 0.25 (≈ 0.564 µM) | 0.5 (≈ 1.13 µM) |  |  |  | 
O=C1COc2ccc(N3CC(CCNCCC4Cc5cccc(Cl)c5C4)OC3=O)nc2N1 (stereo not given) | Active | 120 | 8 (≈ 17.5 µM) | 4 (≈ 8.75 µM) | 0.5 (≈ 1.09 µM) | 1 (≈ 2.19 µM) |  |  |  | 
O=C1COc2ccc(N3CC(CCCNC4CCc5c(Cl)cccc54)OC3=O)nc2N1 (stereo not given) | Active | 190 | 16 (≈ 36.1 µM) | 8 (≈ 18.1 µM) | 2 (≈ 4.52 µM) | 8 (≈ 18.1 µM) |  |  |  | 
O=C1COc2ccc(N3CC(CCCNC4Cc5ccc(Cl)cc5C4)OC3=O)nc2N1 (stereo not given) | Active | 250 | 8 (≈ 18.1 µM) | 16 (≈ 36.1 µM) | 2 (≈ 4.52 µM) | 4 (≈ 9.03 µM) |  |  |  | 
O=C1COc2ccc(N3CC(CCCNC4Cc5ccc(F)cc5C4)OC3=O)nc2N1 (stereo not given) | Active | 160 | 8 (≈ 18.8 µM) | 16 (≈ 37.5 µM) | 1 (≈ 2.34 µM) | 4 (≈ 9.38 µM) |  |  |  | 
